Results gathered from unrelated publications.
Compare with care: the assays were run in different laboratories.
Target: Serine/threonine-protein kinase RIO1 (RIOK1, Homo sapiens, UniProt Q9BRS2)
Sequence (Q9BRS2 1-568, as in one of the studies): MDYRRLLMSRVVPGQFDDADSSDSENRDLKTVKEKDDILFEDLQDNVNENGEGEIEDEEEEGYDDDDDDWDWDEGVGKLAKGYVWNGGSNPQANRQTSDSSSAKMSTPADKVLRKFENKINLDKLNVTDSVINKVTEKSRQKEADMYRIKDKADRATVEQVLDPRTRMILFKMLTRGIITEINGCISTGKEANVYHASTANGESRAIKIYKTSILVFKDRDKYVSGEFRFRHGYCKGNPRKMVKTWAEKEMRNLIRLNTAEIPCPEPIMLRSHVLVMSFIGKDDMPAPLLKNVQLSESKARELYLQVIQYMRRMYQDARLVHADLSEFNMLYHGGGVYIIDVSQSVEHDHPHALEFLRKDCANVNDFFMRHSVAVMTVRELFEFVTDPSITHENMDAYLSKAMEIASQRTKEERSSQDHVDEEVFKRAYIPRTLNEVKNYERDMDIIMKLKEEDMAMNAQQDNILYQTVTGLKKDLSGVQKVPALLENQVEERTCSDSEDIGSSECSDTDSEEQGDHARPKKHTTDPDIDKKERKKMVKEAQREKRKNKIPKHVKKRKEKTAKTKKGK

SMILES	test	setting	remaining binding [%]
Cc1cnn2ncc(-c3ccnc(N(C)C)n3)c2c1	binding	1 µM	98
COc1cnc(Nc2cccc(S(N)(=O)=O)c2)nc1N1CCN(c2ccccc2)CC1	binding, competition with immobilised ligand	1 µM	73
F[C@@H]1CCN(c2nccc(-c3cnn4ncccc34)n2)C1	binding	1 µM	93
C[C@@H](c1ccc(-n2cnc3c(N)ncnc32)cc1)N1CCc2nn(C)c(Cc3ccccc3)c2C1=O	binding, competition with immobilised ligand	0.1 µM	69
CCC(=N\O)/C(C)=C/c1ccc(F)cc1	cell-free assay, competition with immobilised ligand	1 µM	80
CN(C)c1nccc(-c2cnn3ncccc23)n1	binding	1 µM	100
O=C(c1ccc(Nc2ncc(Cl)c(-c3ccc(Cl)s3)n2)cc1)N1CCC(N2CCCC2)CC1	binding, competition with immobilised ligand	1 µM	0
c1cnn2ncc(-c3ccnc(N4CCC45COC5)n3)c2c1	binding	1 µM	36
O=C(Nc1c[nH]nc1C(=O)NC1CCNCC1)c1cc(F)cc(F)c1	binding, competition with immobilised ligand	1 µM	68
C[C@H]1CCN(c2nccc(-c3cnn4ncccc34)n2)C1	binding	1 µM	62
CCCOc1ccc([C@@H]2[C@@H](C(=O)O)[C@H](c3ccc4c(c3)OCO4)CN2CC(=O)Nc2c(CC)cccc2CC)cc1	cell-free assay, competition with immobilised ligand	1 µM	100
Cc1cnc(Nc2ccc(C(=O)N3CCC(N4CCCC4)CC3)cc2)nc1-c1cc2ccccc2s1	binding, competition with immobilised ligand	1 µM	0
Cn1nc(C(=O)NCc2ccc(C(=O)O)cc2)cc1-c1ccc2[nH]ccc2c1	cell-free assay, competition with immobilised ligand	0.1 µM	76
N[C@@H]1CCN(c2nccc(-c3cnn4ncccc34)n2)C1	binding	1 µM	96
Cn1cc(Cl)c2c(Oc3c(F)cc(Nc4cc(Cl)nc(N)n4)cc3F)ccnc21	cell-free assay, competition with immobilised ligand	0.1 µM	100
CN(CCCC(F)(F)F)c1nccc(-c2cnn3ncccc23)n1	binding	1 µM	100
C[C@@H]1CN(c2cc(-c3n[nH]c4ccc(OC5(C)CC5)cc34)ncn2)C[C@H](C)O1	cell-free assay, competition with immobilised ligand	0.1 µM	100
CNC(=O)[C@@H]1CC[C@@H](n2c(-c3ccc4cnccc4c3)nc3ccc(C(=O)NCc4cccc(C(N)=O)c4)cc32)C1	binding, competition with immobilised ligand	1 µM	100
CNCc1ccccc1-c1csc([C@H](C)Nc2nc(C)nc3cc(OC)c(OC)cc23)c1	cell-free assay, competition with immobilised ligand	1 µM	96
O=C(NCCCN1CCOCC1)c1ccc(Nc2ncc(Cl)c(-c3ccc(Cl)s3)n2)cc1	binding, competition with immobilised ligand	1 µM	0.05
O=C(NCc1ncc(C(F)(F)F)cc1Cl)c1ccc2c(c1)C1(CCS(=O)(=O)CC1)[C@@H](C1CC1)N2S(=O)(=O)c1ccc(F)cc1	cell-free assay, competition with immobilised ligand	1 µM	78
c1cncc(-c2cccc(Nc3nccc(NC4CCCCC4)n3)c2)c1	binding, competition with immobilised ligand	10 µM	26
